# Reference: ChEMBL document CHEMBL1155708, “Isoaurostatin, a novel topoisomerase inhibitor produced by Thermomonospora alba” (J Nat Prod, 2001)
# Legend:
# [1] = target: Type II restriction enzyme EcoRI (Escherichia coli, UniProt P00642); test: Inhibition of Escherichia coli Eco R1 assessed as undigested supercoiled pBR322 DNA concentration
# Outline: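 Restriction enzyme or nuclease activity followed as the remaining undigested supercoiled pBR322 DNA (or RNA) after reaction.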
# DNA topoisomerase 1 [2] = target: T1, DNA topoisomerase 1 (Homo sapiens, UniProt P11387); test: Inhibition topoisomerase 1 in human A549 cells assessed as conversion of supercoiled pBR322 DNA to relaxed form; type: cell-based
# T1 sequence (P11387 whole entry): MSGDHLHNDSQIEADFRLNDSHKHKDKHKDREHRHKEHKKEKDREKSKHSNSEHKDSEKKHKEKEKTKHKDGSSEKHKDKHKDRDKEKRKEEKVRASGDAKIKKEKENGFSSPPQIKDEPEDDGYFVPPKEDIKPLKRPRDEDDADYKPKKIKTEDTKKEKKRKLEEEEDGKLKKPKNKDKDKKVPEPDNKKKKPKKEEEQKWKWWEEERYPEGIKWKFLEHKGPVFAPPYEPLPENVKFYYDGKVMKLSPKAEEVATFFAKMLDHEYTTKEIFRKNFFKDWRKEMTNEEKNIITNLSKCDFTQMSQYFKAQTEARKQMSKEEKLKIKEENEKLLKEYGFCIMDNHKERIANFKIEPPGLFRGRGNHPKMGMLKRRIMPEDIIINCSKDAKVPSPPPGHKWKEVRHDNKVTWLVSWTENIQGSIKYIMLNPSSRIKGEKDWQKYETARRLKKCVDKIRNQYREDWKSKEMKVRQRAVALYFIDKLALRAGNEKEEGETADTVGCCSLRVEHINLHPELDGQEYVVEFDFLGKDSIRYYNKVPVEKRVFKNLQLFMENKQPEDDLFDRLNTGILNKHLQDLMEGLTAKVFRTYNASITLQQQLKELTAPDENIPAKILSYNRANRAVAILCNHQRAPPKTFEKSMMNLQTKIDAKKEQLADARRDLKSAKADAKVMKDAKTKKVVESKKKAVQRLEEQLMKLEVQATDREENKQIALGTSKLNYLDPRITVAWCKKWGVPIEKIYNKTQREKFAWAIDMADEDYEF
# Outline: (§1)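 Topo I source: crude extract from cells grown 5 days, PBS-washed and pelleted (1 × 10^6 cells), then lysed 30 min on ice in Tris-HCl pH 7.5 buffer with MgCl2, EGTA, AEBSF, β-mercaptoethanol, 0.5% CHAPS and 10% glycerin. The cleared supernatant relaxes supercoiled pBR322 DNA. Products are resolved on agarose gel and scored by densitometry.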
# DNA topoisomerase 1 [3] = target: T1, DNA topoisomerase 1; test: Inhibition topoisomerase 1 in human COLO201 cells assessed as conversion of supercoiled pBR322 DNA to relaxed form; type: cell-based; outline: as §1
# DNA topoisomerase 1 [4] = target: T1, DNA topoisomerase 1; test: Inhibition topoisomerase 1 in human HeLa cells assessed as conversion of supercoiled pBR322 DNA to relaxed form; type: cell-based; outline: as §1
# Chain of Type II restriction enzyme EcoRI (P00642 whole entry): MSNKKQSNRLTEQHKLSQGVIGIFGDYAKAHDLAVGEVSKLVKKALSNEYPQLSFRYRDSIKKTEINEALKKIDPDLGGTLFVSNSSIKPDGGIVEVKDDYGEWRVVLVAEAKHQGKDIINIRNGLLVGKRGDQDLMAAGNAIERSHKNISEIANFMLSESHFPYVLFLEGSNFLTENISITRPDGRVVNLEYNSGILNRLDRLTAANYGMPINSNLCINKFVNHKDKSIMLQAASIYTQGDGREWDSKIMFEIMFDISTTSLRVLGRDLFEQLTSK
Structure (SMILES),IC50 [1] [µM],IC50 (DNA topoisomerase 1 [2]) [µM],IC50 (DNA topoisomerase 1 [3]) [µM],IC50 (DNA topoisomerase 1 [4]) [µM]
CC[C@@]1(O)C(=O)OCc2c1cc1n(c2=O)Cc2cc3ccccc3nc2-1 [CAMPTOTHECIN],> 300,,,
COc1cccc2c1C(=O)c1c(O)c3c(c(O)c1C2=O)C[C@@](O)(C(=O)CO)C[C@@H]3O[C@H]1C[C@H](N)[C@H](O)[C@H](C)O1 [DOXORUBICIN],> 200,,,
O=C1Oc2cc(O)ccc2/C1=C\c1ccc(O)cc1 [ISOAUROSTATIN],> 400,> 400,> 400,> 400
C=C1NC(=O)C(C)C(CCC(C)C(=O)/C=C/C(C)=C/CC(C)CCCCCCC)OC(=O)[C@H](CC(OS(=O)(=O)O)C(N)=O)NC(=O)[C@@H](C)CNC1=O (stereo not given in full) [TOPOSTATIN],> 250,55,50,29
